Assay outcomes deposited in PubChem by Broad Institute.
SR-BI DiI-HDL act: SR-BI HDL lipid transfer activation; CHO ldlA[mSR-BI] cells, DiI-HDL uptake fluorescence, 3 h; 100 = double the neutral-control signal; activation, % at 12.5 µM; 0.096% of 320,000 active;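 active means mean replicate activation of at least 60% and every replicate at or above 60%; inconclusive means mean or all-replicate condition met, but not both; inactive means mean below 60% and not all replicates reaching 60%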;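 further: 0% = median plate neutral-control signal and 100% = twice that signal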
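Test system: SR-BI-overexpressing, LDLR-lacking CHO cells; Medium: Ham's F12 with 0.5% BSA, HEPES 25 mM, pH 7.4; Schedule: 3 h, 37 °C; Technique: bottom-read fluorescence, 550/595 nm.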
CAL PDZ FP-1: human CAL PDZ-peptide interaction inhibition. inhibition, % at 20 µM. purified CAL PDZ, TMR-peptide fluorescence polarization, 1 h. Q9HD26. 0.02% of 330,000 active. AID 504414;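 active means highest replicate inhibition of at least 40%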;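 further: plate controls were DMSO neutral control wells for no effect and unlabeled competitor peptide control wells for full effect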
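Material: tagged CAL PDZ protein CerCALP, purified; buffer or medium: sodium phosphate/NaCl buffer pH 7.4 with TCEP, IgG, Thesit; also added: fluorescent TMR peptide probe; schedule: 1 h incubation at room temperature before polarization reading; technique: fluorescence polarization from S- and P-plane intensities, G-factor corrected; control set: unlabelled peptide and DMSO controls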
CAL PDZ FP-2: CAL PDZ (human) peptide binding inhibition; Q9HD26; purified CAL PDZ, TMR-peptide fluorescence polarization, 1 h; inhibition, % at 24.9 µM; 0.92% of 300,000 active; AID 602252;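 active means mean inhibition of at least 30% with at least half of replicates also reaching 30%; inconclusive means no clear call, values can overlap the other calls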;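 further: 0% = DMSO neutral control and 100% = excess unlabeled competitor peptide PRC23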
dFosB act: enhances mouse delta FosB homodimer DNA binding; P13346; 0.99% of 340,000 active; purified delta FosB, TAMRA-CDK5 oligo fluorescence polarization; percent of positive-control signal above neutral wells; activation, % at 25 µM;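 active means mean activation above about 17%, with every replicate also reaching it, limit read from the data, passing the limit was not always enough; inconclusive means only one of the two conditions met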
Target sequence (P13346 whole entry, looked up): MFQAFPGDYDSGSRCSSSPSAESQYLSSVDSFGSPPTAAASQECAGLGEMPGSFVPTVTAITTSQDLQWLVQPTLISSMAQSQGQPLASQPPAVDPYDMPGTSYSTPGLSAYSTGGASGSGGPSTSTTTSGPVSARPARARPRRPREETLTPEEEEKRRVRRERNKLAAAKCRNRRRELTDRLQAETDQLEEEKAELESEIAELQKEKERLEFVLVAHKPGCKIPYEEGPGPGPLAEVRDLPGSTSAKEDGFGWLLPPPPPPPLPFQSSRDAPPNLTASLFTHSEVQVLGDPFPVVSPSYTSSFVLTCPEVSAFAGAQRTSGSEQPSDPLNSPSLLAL
SR-BI DiI inh: blocks mouse SR-BI lipid uptake from DiI-HDL | Q61009 | ldlA[mSR-BI] CHO cells, DiI-HDL uptake fluorescence, 3 h | inhibition, % at 12.5 µM | 0.96% of 320,000 active;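 active means mean replicate inhibition of at least 70% and a set share of replicates each scoring 70 or more; inconclusive means meets just one of the two criteria; inactive means fails both criteria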;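 further: 0% = median of neutral control wells and 100% = median of positive control wells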
An asterisk follows results filed as active; ? = inconclusive; nt = not tested or not shown. Hits are enriched below; roughly 2.8% of the tested compounds scored in any of these assays.

SMILES | SR-BI DiI-HDL act | CAL PDZ FP-1 | CAL PDZ FP-2 | dFosB act | SR-BI DiI inh
CCC(C)[C@@H](CN(N=O)[C@@H](Cc1ccccc1)CN(C)N=O)N(CCc1ccccc1)N=O (some centres undefined) | 68* | 0 | -4 | -12 | -68
Cc1nc(SCC(=O)N2CCN(C(=O)c3ccco3)CC2)c2c(C)c(C)sc2n1 | -13 | nt | 31* | -10 | 13
Cc1[nH]n(-c2ccccc2)c(=O)c1N=Nc1ccccc1O | -119 | nt | -3 | 2 | 119*
CCOC(=O)CS(=O)(=O)c1nc(-c2ccccc2)cc(C(F)(F)F)n1 | -98 | -1 | 1 | -5 | 98*
COC(=O)CC1C(=O)NCCN1C(=O)c1ccc([N+](=O)[O-])cc1 (centres undefined) | 1 | -1 | 70* | 1 | -1
Cc1cc(C)cc(NC(=O)C2CCCN2S(=O)(=O)c2ccc3c(c2)n(C)c(=O)c(=O)n3C)c1 (centres undefined) | 5 | -1 | 1 | 8 | -5
COc1ccc(-n2nc(C(=O)Nc3ccc4c(c3)OCO4)c3ccccc3c2=O)c(OC)c1 | -53 | 0 | -1 | 13 | 53
O=C(Nc1ccccc1N1CCN(C(=O)c2ccccc2)CC1)c1ccc(Cl)cc1 | -14 | -2 | -3 | -4 | 14
Cc1ccc(C(=O)Cn2nnc(-c3cccs3)n2)cc1 | nt | -3 | 0 | 8 | nt
Cc1cc(N/N=C/c2ccc(O)cc2O)nc(-n2nc(C)cc2C)n1 | -94 | 0 | 10 | 5 | 94*
Cc1nc2c(-c3ccc(F)cc3)c(C)nn2c(C)c1CCC(=O)Nc1ccc(F)cc1F | -75 | -1 | -1 | 8 | 75*
COc1cc(OC)cc(-c2oc(=O)c3cc(OC)c(OC)cc3c2C#CCCCO)c1 | -39 | -1 | -2 | 0 | 39
Cn1cc([N+](=O)[O-])c(C(=O)Nc2ccc(Br)cn2)n1 | 11 | -1 | nt | 10 | -11
Cc1ccc(NC(=O)COC(=O)CNC(=O)c2cccs2)cc1S(=O)(=O)N1CCOCC1 | 8 | 0 | nt | -12 | -8
NC(=O)c1cnn(-c2cc(Oc3ccccc3)ncn2)c1N | 7 | 0 | nt | -4 | -7
CC(=O)N1c2ccc(S(=O)(=O)N3CCC(C(=O)NC4CCCCC4)CC3)cc2CC1C (centres undefined) | 12 | -2 | 64* | -7 | -12
O=C(Cc1ccc(Cl)cc1Cl)NC1CCCCCC1 | nt | -2 | -3 | 2 | nt
Cc1occc1C(=O)N/N=C/c1c(O)ccc2ccccc12 | -114 | -1 | -2 | -4 | 114*
CC(=O)c1c(C(C)=O)c(C)n(-c2nc(-c3ccc(C)c(C)c3)c(C)s2)c1C | -76 | -2 | -1 | -2 | 76*
CCCCNS(=O)(=O)c1ccc2nc(SCC(=O)Nc3sccc3C#N)[nH]c2c1 | -1 | nt | 35* | -14 | 1
O=C1c2cccc3c([N+](=O)[O-])ccc(c23)C(=O)N1Cc1cccnc1 | 16 | 1 | 37* | 1 | -16
COc1ccc(/C=N/NC(=O)c2cccnc2)cc1O | 33 | -1 | 37* | -3 | -33
CCN1CCc2c(sc(NC(=O)c3ccc(S(=O)(=O)N(CC)c4ccccc4)cc3)c2C(N)=O)C1 | -4 | -4 | 5 | 41* | 4
O=c1cc(CN2CCN(c3ccccc3F)CC2)c2cc(O)c(-c3ccccc3)cc2o1 | -6 | -1 | 1 | -4 | 6
CC(=O)c1cccc(NC(=O)CCNC(=O)c2cccc(C)c2)c1 | 8 | -1 | 71* | -3 | -8
SMILES | SR-BI DiI-HDL act | CAL PDZ FP-1 | CAL PDZ FP-2 | dFosB act | SR-BI DiI inh
CCCN(CCC)CCCNC(=O)C1CCC(CNS(=O)(=O)c2cccc3nsnc23)CC1 (centres undefined) | 24 | -2 | -1 | -1 | -24
COc1ccc(Cl)cc1NC(=O)COC(=O)CCNS(=O)(=O)c1cccs1 | 21 | -2 | -3 | -2 | -21
Cc1n[nH]c(C)c1CCNC(=O)C1CCC(=O)N(Cc2ccccc2F)C1 (centres undefined) | 11 | -2 | 1 | -4 | -11
COc1ccc(C(=O)N/N=C(\C)CC(=O)Nc2ccc(N(C)C)cc2)c(OC)c1 | -49 | 0 | nt | -10 | 49
COC(=O)c1[nH]c2ccc(C)cc2c1NC(=O)Nc1ccccc1OC | -80 | 0 | 1 | 2 | 80*
O=C(CCCN1C(=O)/C(=C/c2cccs2)SC1=S)Nc1ccccc1O | nt | -1 | -3 | 34* | nt
CCOC(=O)c1ccc(-c2c(C)cc3oc(=O)cc(-c4ccccc4)c3c2C)cc1 | -73 | -1 | -2 | -11 | 73*
CN(C)S(=O)(=O)c1cccc(NC(=O)c2cc(=O)[nH]c(=O)[nH]2)c1 | 9 | 2 | 0 | -5 | -9
O=C(NCCc1ccc(F)cc1)Nc1ccccc1Cl | 2 | -2 | 2 | 1 | -2
CC(=O)N1CCc2ccccc2C1CC(=O)O (centres undefined) | 11 | -2 | -3 | 0 | -11
CCCCn1cnc2c(sc3nc4c(cc32)CSC(C)(C)C4)c1=O | -29 | -2 | 0 | -35 | 29
Cc1[nH]c2ccccc2c1/C=N/Nc1nc(Nc2ccccc2)nc(N2CCOCC2)n1 | -130 | -2 | -3 | 23* | 130*
Cn1nc(C(=O)Nc2nc(-c3ccccn3)cs2)c2ccccc2c1=O | -72 | -2 | 85* | -16 | ?
O=C(Cn1ccc([N+](=O)[O-])n1)NCc1nc2ccccc2[nH]1 | -5 | -1 | 44* | 4 | 5
Cc1ccc(C)c(NC(=O)NNC(=O)c2cc3ccccc3cc2O)c1 | -47 | 6 | -2 | ? | 47
NS(=O)(=O)c1ccc(NC(=O)COc2ncnc3c2cnn3-c2ccccc2)cc1 | nt | -3 | -2 | 21* | nt
CCCCC/C=N/NC(=O)c1[nH]c2ccc([N+](=O)[O-])cc2c1C | -98 | 1 | 0 | -7 | 98*
CCn1c2ccccc2c2cc(NC(C)=O)ccc21 | -5 | -1 | 0 | 4 | 5
CC(C)CCn1c(SCC(=O)Nc2ccccc2C(F)(F)F)nc2nccnc2c1=O | 16 | -3 | -4 | -13 | -16
O=C(C[C@H]1C/C=C\C[C@H](Cc2ccc(F)cc2)C(=O)O[C@@H](c2ccccc2)CNC1=O)N[C@@H](CO)Cc1ccccc1 | 3 | 0 | 0 | -2 | -3
O=C(N/N=C/c1sc(=O)n(-c2ccccc2)c1Cl)c1ccccc1 | -85 | -4 | 1 | -5 | 85*
COc1ccc(OC)c(NC(=O)NNC(=O)CCCOc2ccc(Cl)cc2C)c1 | -44 | -1 | 48* | -12 | 44
COc1ccc(CO[C@@H]2O[C@H](CO)[C@@H](O)[C@H](O)[C@H]2NC(C)=O)cc1OC | 16 | 0 | 1 | 3 | -16
COc1cc(/C=C2\NC(=S)N(C)C2=O)ccc1OCc1ccccc1F | -77 | 0 | -5 | -5 | 77*
COc1ccc(NC(=O)NNC(=O)COc2ccc3cc(Br)ccc3c2)cc1 | 4 | -1 | -2 | 5 | -4
Cc1cccc(CS(=O)(=O)Cc2ccc(C(=O)O)o2)c1 | -8 | -1 | 75* | 7 | 8
CC/C(=N\NC(=O)c1ccc(CN(C)S(=O)(=O)c2ccc(C)cc2)cc1)c1ccc(OC(F)F)cc1 | -80 | -1 | 0 | -2 | 80*
